Measured values published in ChEMBL document CHEMBL4028882, “Thiazolino 2-Pyridone Amide Isosteres As Inhibitors of Chlamydia trachomatis Infectivity” (J Med Chem, 2017).
Active and inactive are the calls of the source. No cut-off for these calls is given here.

Assays:
Chlamydia trachomatis [1] = experiment: Antimicrobial activity against Chlamydia trachomatis serovar LGV-L2 454/Bu infected in human HeLa229 cells assessed as concentration required to reduce reinfection levels by >= 95% measured 44 to 48 hrs post infection by DAPI staining-based assay; format: functional
How it was run: (§1)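 HeLa cells were infected with C. trachomatis LGV-L2 and treated with compound. After 48 h the cells were lysed and the recovered bacteria used to infect fresh HeLa cells. Reinfection was quantified as new inclusion forming units versus cells infected with untreated bacteria. The concentration giving 95% reduction (Reinfect95) was determined from fixed concentrations of 2.5, 1.0, 0.5 and 0.25 μM.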

[2] = Cytotoxicity against human HeLa229 cells assessed as cell viability at 10 uM after 44 to 48 hrs by resazurin-based fluorometry relative to control; set-up: species or system HeLa 229; conditions: read-out: Activity
How it was run: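 HeLa host cell viability was measured with compound at 10 μM in a resazurin assay, run to exclude host toxicity as the cause of anti-infective activity.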

Salmonella typhimurium [3] = experiment: Mutagenicity in Salmonella typhimurium TA98/TA100 assessed as revertant colonies/plate in absence of rat liver S9 fraction at 10 ug/spot after 2 to 3 days by Ames test; format: toxicity; conditions: salmonella enterica subsp. enterica serovar typhimurium
How it was run: (§2)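 Mutagenicity was screened by the spot-based Ames test procedure, with compound applied at 10 μg/spot.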

Salmonella typhimurium [4] = experiment: Mutagenicity in Salmonella typhimurium TA98/TA100 assessed as revertant colonies/plate in presence of rat liver S9 fraction at 10 ug/spot after 2 to 3 days by Ames test; format: toxicity; conditions: salmonella enterica subsp. enterica serovar typhimurium; how it was run: as §2
Salmonella typhimurium [5] = experiment: Mutagenicity in Salmonella typhimurium TA1535/TA1538 assessed as revertant colonies/plate in presence of rat liver S9 fraction at 10 ug/spot after 2 to 3 days by Ames test; format: toxicity; conditions: salmonella enterica subsp. enterica serovar typhimurium; how it was run: as §2
Salmonella typhimurium [6] = experiment: Mutagenicity in Salmonella typhimurium TA1535/TA1538 assessed as revertant colonies/plate in absense of rat liver S9 fraction at 10 ug/spot after 2 to 3 days by Ames test; format: toxicity; conditions: salmonella enterica subsp. enterica serovar typhimurium; how it was run: as §2
Chlamydia trachomatis [7] = experiment: Antimicrobial activity against Chlamydia trachomatis serovar LGV-L2 454/Bu infected in human HeLa229 cells assessed as reduction in reinfection levels measured 44 to 48 hrs post infection by DAPI staining-based assay; format: functional, cell-based; conditions: HeLa 229; how it was run: as §1
Chlamydia trachomatis [8] = experiment: Antimicrobial activity against Chlamydia trachomatis serovar D UW-3 infected in human HeLa229 cells assessed as reduction in reinfection levels measured 44 to 48 hrs post infection by DAPI staining-based assay; format: functional, cell-based; conditions: serovar D UW-3, HeLa 229
Escherichia coli = experiment: Growth inhibition of Escherichia coli CCUG 17620 at 10 ug/ml after 24 hrs by disk diffusion method
How it was run: (§3)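 Disk diffusion assay of vaginal flora species (S. aureus, E. coli, L. jensenii, S. agalactiae) and the fungus C. albicans, with compound tested at 10 μg/mL.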

Staphylococcus aureus = experiment: Growth inhibition of Staphylococcus aureus CCUG 1800 at 10 ug/ml after 24 hrs by disk diffusion method; how it was run: as §3
Lactobacillus jensenii = experiment: Growth inhibition of Lactobacillus jensenii CCUG 33572 at 10 ug/ml after 24 hrs by disk diffusion method; how it was run: as §3
Streptococcus agalactiae = experiment: Growth inhibition of Streptococcus agalactiae CCUG 4208 at 10 ug/ml after 24 hrs by disk diffusion method; how it was run: as §3
Candida albicans = experiment: Growth inhibition of Candida albicans at 10 ug/ml after 24 hrs by disk diffusion method; how it was run: as §3
Chlamydia trachomatis [9] = experiment: Antimicrobial activity against Chlamydia trachomatis serovar LGV-L2 454/Bu infected in human HeLa229 cells at 1 uM compound treated during 48 hrs of infection by DAPI staining-based assay; format: functional, cell-based
How it was run: (§4)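 Time-of-addition format of the LGV-L2 HeLa infection/reinfection assay. Compound was present during the first 24 h, the second 24 h, or throughout the 48 h infection. Infectivity was then scored against untreated controls.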

Chlamydia trachomatis [10] = experiment: Antimicrobial activity against Chlamydia trachomatis serovar LGV-L2 454/Bu infected in human HeLa229 cells at 1 uM compound treated during first 24 hrs of infection by DAPI staining-based assay; format: functional, cell-based; how it was run: as §4
Chlamydia trachomatis [11] = experiment: Antimicrobial activity against Chlamydia trachomatis serovar LGV-L2 454/Bu expressing mCherry infected in human HeLa cells assessed as reduction in accumulation of BODIPY 22 in bacterial inclusions at 0.5 uM incubated for 48 hrs by BODIPY 22-based confocal microscopy

Q: Which Activity (Chlamydia trachomatis [1]) does the source give for O=C(NS(=O)(=O)c1ccccc1)C1CSc2c(C3CC3)c(Cc3cccc4ccccc34)cc(=O)n21 (configuration not stated) here?
A: >2.5 µM

Q: What about the viability at 10 µM [2] of the same compound?
A: 105%

Q: For Nc1c(Cc2cccc3ccccc23)c(C2CC2)c2n(c1=O)C(C(=O)Nc1ccccc1)CS2 (configuration not stated), which Activity (Salmonella typhimurium [3]) is on record?
A: Non-Toxic

Q: And the Activity (Salmonella typhimurium [4])?
A: Non-Toxic

Q: And the Activity (Salmonella typhimurium [5])?
A: Non-Toxic

Q: What about the Activity (Salmonella typhimurium [6]) of the same compound?
A: Non-Toxic

Q: What does the source list for O=c1cc(Cc2cccc3ccccc23)c(C2CC2)c2n1C(NS(=O)(=O)c1ccccc1)CS2 (configuration not stated)?
A: Activity (Chlamydia trachomatis [1]): >2.5 µM; viability at 10 µM [2]: 114%

Q: With O=c1cc(Cc2cccc3ccccc23)c(C2CC2)c2n1C(c1ncc(-c3ccccc3)s1)CS2 (configuration not stated) as the compound, how does the Activity (Chlamydia trachomatis [1]) read?
A: >2.5 µM

Q: What about the viability at 10 µM [2] of the same compound?
A: 97%

Q: Which results are given for O=c1cc(Cc2cccc3ccccc23)c(C2CC2)c2n1C(c1nc(-c3ccccc3)no1)CS2 (configuration not stated)?
A: Activity (Chlamydia trachomatis [1]): >2.5 µM; viability at 10 µM [2]: 99%

Q: Which results are given for O=C(CNC(=O)C1CSc2c(C3CC3)c(Cc3cccc4ccccc34)cc(=O)n21)c1ccccc1 (configuration not stated)?
A: Activity (Chlamydia trachomatis [1]): 2.5 µM; viability at 10 µM [2]: 107%

Q: Which results are given for O=c1cc(Cc2cccc3ccccc23)c(C2CC2)c2n1C(c1nc(-c3ccccc3)co1)CS2 (configuration not stated)?
A: Activity (Chlamydia trachomatis [1]): 2.5 µM; viability at 10 µM [2]: 83%

Q: Which Activity (Chlamydia trachomatis [1]) does the source give for Nc1c(Cc2cccc3ccccc23)c(C2CC2)c2n(c1=O)C(c1nc(-c3ccccc3)n[nH]1)CS2 (configuration not stated) here?
A: 0.25 µM

Q: What about the viability at 10 µM [2] of the same compound?
A: 100%

Q: Which results are given for Nc1c(Cc2cccc3ccccc23)c(C2CC2)c2n(c1=O)C(n1cc(-c3ccccc3)nn1)CS2 (configuration not stated)?
A: Activity (Salmonella typhimurium [3]): Non-Toxic; Activity (Chlamydia trachomatis [1]): 0.25 µM; viability at 10 µM [2]: 105%; EC50 (Chlamydia trachomatis [7]): 13 nM; EC50 (Chlamydia trachomatis [8]): 35 nM; Activity (Salmonella typhimurium [4]): Non-Toxic; Activity (Salmonella typhimurium [5]): Non-Toxic; Activity (Salmonella typhimurium [6]): Non-Toxic; growth inhibition (GI) (Escherichia coli): Non-Toxic; growth inhibition (GI) (Staphylococcus aureus): Non-Toxic; growth inhibition (GI) (Lactobacillus jensenii): Non-Toxic; growth inhibition (GI) (Streptococcus agalactiae): Non-Toxic; growth inhibition (GI) (Candida albicans): Non-Toxic; Activity (Chlamydia trachomatis [9]): Active; Activity (Chlamydia trachomatis [10]): inactive; Activity (Chlamydia trachomatis [11]): Active

Q: What does the source list for O=C(NC1CSc2c(C3CC3)c(Cc3cccc4ccccc34)cc(=O)n21)c1ccccc1 (configuration not stated)?
A: Activity (Chlamydia trachomatis [1]): 2.5 µM; viability at 10 µM [2]: 114%

Q: Which Activity (Chlamydia trachomatis [1]) does the source give for Cc1cccc(-c2n[nH]c(C3CSc4c(C5CC5)c(Cc5cccc6ccccc56)cc(=O)n43)n2)c1 (configuration not stated) here?
A: 0.5 µM

Q: And the viability at 10 µM [2]?
A: 95%

Q: For O=c1cc(Cc2cccc3ccccc23)c(C2CC2)c2n1C(c1nc(-c3ccccc3)c[nH]1)CS2 (configuration not stated), which Activity (Chlamydia trachomatis [1]) is on record?
A: 2.5 µM

Q: And the viability at 10 µM [2]?
A: 106%

Q: Which Activity (Salmonella typhimurium [3]) does the source give for O=c1cc(Cc2cccc3ccccc23)c(C2CC2)c2n1C(n1cc(-c3ccccc3)nn1)CS2 (configuration not stated) here?
A: Non-Toxic

Q: What about the Activity (Chlamydia trachomatis [1]) of the same compound?
A: 0.25 µM

Q: What about the viability at 10 µM [2] of the same compound?
A: 96%

Q: And the EC50 (Chlamydia trachomatis [7])?
A: 18 nM

Q: And the EC50 (Chlamydia trachomatis [8])?
A: 37 nM

Q: And the Activity (Salmonella typhimurium [4])?
A: Non-Toxic

Q: And the Activity (Salmonella typhimurium [5])?
A: Non-Toxic

Q: And the Activity (Salmonella typhimurium [6])?
A: Non-Toxic

Q: What about the “growth inhibition (GI)” value (Escherichia coli) of the same compound?
A: Non-Toxic

Q: And the “growth inhibition (GI)” value (Staphylococcus aureus)?
A: Non-Toxic

Q: And the “growth inhibition (GI)” value (Lactobacillus jensenii)?
A: Non-Toxic

Q: What about the “growth inhibition (GI)” value (Streptococcus agalactiae) of the same compound?
A: Non-Toxic

Q: What about the “growth inhibition (GI)” value (Candida albicans) of the same compound?
A: Non-Toxic

Q: What about the Activity (Chlamydia trachomatis [9]) of the same compound?
A: Active

Q: And the Activity (Chlamydia trachomatis [10])?
A: inactive

Q: And the Activity (Chlamydia trachomatis [11])?
A: Active

Q: For O=c1cc(Cc2cccc3ccccc23)c(C2CC2)c2n1C(c1nnc(-c3ccccc3)o1)CS2 (configuration not stated), which Activity (Chlamydia trachomatis [1]) is on record?
A: 1 µM

Q: What about the viability at 10 µM [2] of the same compound?
A: 103%

Q: Which results are given for O=c1cc(Cc2cccc3ccccc23)c(C2CC2)c2n1C(c1nc(-c3ccccc3)n[nH]1)CS2 (configuration not stated)?
A: Activity (Chlamydia trachomatis [1]): 0.5 µM; viability at 10 µM [2]: 98%

Q: For CC(C)(C)OC(=O)NC1CSc2c(C3CC3)c(Cc3cccc4ccccc34)cc(=O)n21 (configuration not stated), which Activity (Chlamydia trachomatis [1]) is on record?
A: >2.5 µM

Q: What about the viability at 10 µM [2] of the same compound?
A: 105%
